According to publication PMC4873341 (Molecular cancer therapeutics, 2016):
Read-outs that look alike come from different tables or passages of the source.

Experiments:
Hh pathway = format: cell-based; conditions: for Hh pathway inhibition by single drug at subtherapeutic dose: posaconazole 1 μM, KAAD-cyclopamine 10 nM, vismodegib 20 nM, SHHN CM; for Induction of Hh pathway activation by sterol alone: Shh-Light2 cells, absence of SHHN conditioned medium
[1] = tested on: ASZ and BSZ basal cell carcinoma cells; experiment: Quantitative PCR of Gli1 transcript in ASZ and BSZ basal cell carcinoma cells; format: cell-based, murine; conditions: posaconazole 1 μM; KAAD-cyclopamine 40 nM; GDC-0449 40 nM; 2 days
[2] = tested on: drug-resistant SMO mutants (D477G, E522K, G457S, S392N, D388N, N223D, L225R); format: cell-based, murine
SMO-G457S = format: cell-based, murine
[3] = Plasma pharmacokinetic study, single oral dose; format: in vivo, Balb-c mice; conditions: for AUC(0-t) / Cmax: Balb-c, mouse, plasma, po
How it was run: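 Balb-c mice, given acidified drinking water (pH 2.5), received one oral gavage of test-compound oral suspension diluted in sterile water (30 or 60 mg/kg). Mice were killed at various times. Plasma was extracted with methanol/formic acid containing tolbutamide internal standard and analysed by LC-MS/MS (C18 column). Parameters came from noncompartmental analysis; 3 mice per time point, mean ± S.D.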

Hh pathway (SMO) [4] = experiment: SHH-Light2 reporter assay stimulated with 20; format: cell-based
[5] = tested on: Hh pathway in allografted BCC tumors; experiment: Gli1 mRNA in allografted BCC tumors; format: in vivo, mice; conditions: 30 or 60 mg/kg twice per day by oral gavage for 5 days; p = 0.0224, p = 0.0033
SMO = SMO (Mus musculus, UniProt P56726); experiment: Fluorescent BODIPY-cyclopamine competition assay; format: binding; conditions: BODIPY-cyclopamine 5 nM
Sequence of SMO (P56726 33-793): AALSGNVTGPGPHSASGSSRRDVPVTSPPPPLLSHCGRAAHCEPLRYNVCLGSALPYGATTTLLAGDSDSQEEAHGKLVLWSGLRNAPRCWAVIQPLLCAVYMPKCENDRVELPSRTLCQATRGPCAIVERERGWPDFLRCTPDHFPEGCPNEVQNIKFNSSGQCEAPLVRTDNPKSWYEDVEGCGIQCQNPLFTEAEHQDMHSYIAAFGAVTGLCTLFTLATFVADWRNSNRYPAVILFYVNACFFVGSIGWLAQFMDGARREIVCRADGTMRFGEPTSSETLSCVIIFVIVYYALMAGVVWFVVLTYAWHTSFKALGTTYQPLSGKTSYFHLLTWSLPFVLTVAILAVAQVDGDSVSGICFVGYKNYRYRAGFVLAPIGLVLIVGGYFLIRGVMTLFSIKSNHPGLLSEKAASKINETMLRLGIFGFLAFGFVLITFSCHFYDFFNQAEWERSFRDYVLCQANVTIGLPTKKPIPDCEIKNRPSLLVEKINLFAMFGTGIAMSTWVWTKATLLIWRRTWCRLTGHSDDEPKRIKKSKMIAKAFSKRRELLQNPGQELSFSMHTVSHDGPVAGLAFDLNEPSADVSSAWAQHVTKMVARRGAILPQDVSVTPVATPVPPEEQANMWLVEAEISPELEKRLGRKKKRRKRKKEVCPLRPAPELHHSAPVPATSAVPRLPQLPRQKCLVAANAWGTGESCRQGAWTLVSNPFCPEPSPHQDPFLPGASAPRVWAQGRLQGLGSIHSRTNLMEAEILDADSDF

[6] = tested on: murine Ptch+/-;p53-/- BCC allografts; experiment: Tumor growth of subcutaneous BCC allografts; format: in vivo, mice; conditions: 30 mg/kg or 60 mg/kg twice-daily, oral gavage; p < 0.005
CYP 2D6 = conditions: cited from earlier work
CYP 1A2 = conditions: cited from earlier work
CYP 2C8 = conditions: cited from earlier work
CYP2C9 = conditions: cited from earlier work
[7] = tested on: SMO accumulation in primary cilia; format: cell-based; conditions: SHHN and posaconazole 7.5 μM; ~87% with SHHN and vehicle; p < 0.0001
How it was run: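 NIH-3T3 cells were stimulated with SHHN conditioned medium together with 7.5 μM test compound or vehicle. Cells were immunostained for SMO (rabbit polyclonal, 1:750) and acetylated tubulin (mouse monoclonal, 1:1000), then detected with AlexaFluor 488 and 594 secondaries. Confocal images were scored for the percentage of primary cilia with SMO; mean ± S.D. of at least 7 fields.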

[8] = tested on: cytochrome P450 (CYP) 3A4; conditions: cited from earlier work
CYP 2E1 = conditions: cited from earlier work
[9] = tested on: Hh pathway (Ptch-/- murine embryonic fibroblast cells); format: cell-based; conditions: Mus musculus, read-out: IC50 of Hh pathway inhibition
SMOA1 (SMO W539L) mutant = format: cell-based; conditions: Shh-Light2 SmoA1 cells
BCC tumors = experiment: Necrosis scoring of H&E sections of BCC tumors; format: in vivo, mice; conditions: posaconazole treated vs vehicle control; p = 0.0028
Hh pathway (SMO) [10] = experiment: SHH-Light2 reporter assay stimulated with SAG; format: cell-based; conditions: for EC50: read-out: EC50 of SAG
CYP2C19 = conditions: cited from earlier work
[11] = higher than human values of ref 41
[12] = increasing concentrations of posaconazole

Compound: CS(=O)(=O)c1ccc(C(=O)Nc2ccc(Cl)c(-c3ccccn3)c2)c(Cl)c1 [vismodegib]
- Hh pathway inhibition by single drug at subtherapeutic dose (Hh pathway): partially inhibited the Hh pathway
- Pathway inhibition as measured by Gli1 mRNA, single drug [1]: significantly inhibited the pathway
- Response of vismodegib-resistant SMO mutants (D477G, E522K) ([2]; vismodegib 0.5 μM (~40x IC50)): resistant

Compound: CC(C)CCC[C@@H](C)[C@H]1CC[C@H]2[C@@H]3CC=C4C[C@@H](O)CC[C@]4(C)[C@H]3CC[C@]12C [cholesterol]
- Induction of Hh pathway activation by sterol alone (Hh pathway): insufficient to induce Hh pathway activation

Compound: Cc1c(C(=O)Nc2ccc(N3C[C@@H](C)O[C@@H](C)C3)nc2)cccc1-c1ccc(OC(F)(F)F)cc1 [sonidegib]
- Response of SMO-G457S (SMO-G457S; sonidegib 0.05 μM): resistant
- Response of SMO-G457S (SMO-G457S; sonidegib 0.5 μM): inhibited
- Response of sonidegib-resistant SMO mutants ([2]; sonidegib 0.5 μM (~80x IC50)): resistant

Compound: CC(C)CCC[C@@H](C)[C@H]1CC[C@H]2C3=CC[C@H]4C[C@@H](O)CC[C@]4(C)[C@H]3CC[C@]12C [lathosterol]
- Induction of Hh pathway activation by sterol alone (Hh pathway): insufficient to induce Hh pathway activation

Compound: CC[C@@H]([C@H](C)O)n1ncn(-c2ccc(N3CCN(c4ccc(OC[C@@H]5CO[C@@](Cn6cncn6)(c6ccc(F)cc6F)C5)cc4)CC3)cc2)c1=O [posaconazole]
- AUC(0-t) ([3]; 30 mg/kg): 245 µg·h/mL
- Cmax ([3]; 30 mg/kg): 16100 ng/mL
- AUC(0-t) ([3]; 60 mg/kg): 288 µg·h/mL
- Cmax ([3]; 60 mg/kg): 15900 ng/mL
- AUC0-24h, murine 30 mg/kg relative to human 800 mg single dose [3, 11]: ~ 5 x
- Plasma Cmax, murine 30 mg/kg relative to human 800 mg single dose [3, 11]: ~ 12 x
- IC50 (Hh pathway (SMO) [4]; Shh Light2, read-out: IC50 of pathway activation by 20(S)-hydroxycholesterol): 164 nM
- Effect on maximal pathway activation of 20(S)-hydroxycholesterol (Hh pathway (SMO) [4]; [12]): decreased maximal pathway activation
- Effect on the EC50 of 20(S)-hydroxycholesterol (Hh pathway (SMO) [4]; [12]): did not significantly alter the EC50 of the oxysterol
- Hh pathway inhibition in tumors as measured by Gli1 mRNA [5]: significant inhibition of the Hh pathway
- Fluorescence of BODIPY-cyclopamine bound to SMO (SMO; increasing concentrations up to 10 μM): did not significantly decrease the fluorescence
- Tumor growth compared to vehicle control [6]: significantly suppressed tumor growth
- CYP2D6 inhibition (CYP 2D6): does not inhibit
- Decrease of the IC50 of posaconazole by KAAD-cyclopamine (Hh pathway; increasing concentrations of KAAD-cyclopamine): ~ 2.5 fold
- Hh pathway inhibition by single drug at subtherapeutic dose (Hh pathway): partially inhibited the Hh pathway
- CYP1A2 inhibition (CYP 1A2): does not inhibit
- CYP2C8 inhibition (CYP 2C8): does not inhibit
- CYP2C9 inhibition (CYP2C9): does not inhibit
- Primary cilia with SMO accumulation [7]: ~ 16%
- CYP3A4 inhibition [8]: inhibits
- CYP2E1 inhibition (CYP 2E1): does not inhibit
- IC50 [9]: 986 nM
- Inhibition of pathway activity (SMOA1 (SMO W539L) mutant): no inhibitory effect
- Tumor necrosis (necrosis score 0-3) (BCC tumors): significant levels of necrosis
- Effect on maximal induction of pathway activation by SAG (Hh pathway (SMO) [10]; posaconazole 0 to 7.5 μM): significantly decreased the maximal induction of pathway activation
- Effect on the EC50 of SAG (Hh pathway (SMO) [10]; posaconazole 0 to 7.5 μM): did not significantly alter the EC50 of SAG
- Pathway inhibition as measured by Gli1 mRNA, single drug [1]: significantly inhibited the pathway
- Activity against drug-resistant SMO mutants, single drug ([2]; Smo-/- fibroblasts, SHHN CM): showed inhibitory activity against all of the tested drug-resistant SMO mutants

Compound: C[C@@H](c1ncncc1F)[C@](O)(Cn1cncn1)c1ccc(F)cc1F [voriconazole]
- IC50 (Hh pathway; Shh Light2, read-out: No detectable inhibition of the Hh pathway up to): > 40000 nM

Compound: CC(O)C(C)n1ncn(-c2ccc(N3CCN(c4ccc(OCC5COC(Cn6cncn6)(c6ccc(Cl)cc6Cl)O5)cc4)CC3)cc2)c1=O (stereo not drawn) [hydroxy-itraconazole]
- CYP2C9 inhibition (CYP2C9): weaker inhibitors
- CYP3A4 inhibition [8]: strong inhibitors and substrates
- CYP2C19 inhibition (CYP2C19): weaker inhibitors

Compound: CC(C)=CCC[C@@H](C)[C@H]1CC[C@H]2[C@@H]3CC=C4C[C@@H](O)CC[C@]4(C)[C@H]3CC[C@]12C [desmosterol]
- Induction of Hh pathway activation by sterol alone (Hh pathway): insufficient to induce Hh pathway activation

Compound: CNC1CCC(N(Cc2cccc(-c3ccncc3)c2)C(=O)c2sc3ccccc3c2Cl)CC1 (stereo not drawn) [SAG]
- EC50 (Hh pathway (SMO) [10]; 0 nM KAAD-cyclopamine): 34 nM
- EC50 (Hh pathway (SMO) [10]; with 100 nM KAAD-cyclopamine): 244 nM

Compound: CCC(C)n1ncn(-c2ccc(N3CCN(c4ccc(OCC5COC(Cn6cncn6)(c6ccc(Cl)cc6Cl)O5)cc4)CC3)cc2)c1=O (stereo not drawn) [itraconazole]
- CYP2C9 inhibition (CYP2C9): weaker inhibitors
- CYP3A4 inhibition [8]: strong inhibitors and substrates
- CYP2C19 inhibition (CYP2C19): weaker inhibitors

Compound: CC1=C2C[C@H]3[C@@H](CC=C4CC(=O)CC[C@@]43C)[C@@H]2CC[C@]12O[C@@H]1C[C@H](C)CN(CCNC(=O)CCCCCNC(=O)CCc3ccccc3)[C@H]1[C@H]2C [KAAD-cyclopamine]
- Fluorescence of BODIPY-cyclopamine bound to SMO (SMO; KAAD-cyclopamine 200 nM and 400 nM): reduced the fluorescence of BD bound to SMO to baseline levels
- Hh pathway inhibition by single drug at subtherapeutic dose (Hh pathway): partially inhibited the Hh pathway
- IC50 (Hh pathway; read-out: IC50 of Hh pathway inhibition (given as 1x IC50), SHH-Light2 cells): 20 nM
- Shift (increase) of the EC50 of SAG (Hh pathway (SMO) [10]; KAAD-cyclopamine 20 nM (1x IC50)): ~ 3.5 fold
- Pathway inhibition as measured by Gli1 mRNA, single drug [1]: significantly inhibited the pathway
